Reference: article PMC3115796 (The Journal of Cell Biology, 2011)

B1: GFP–CLIP-170-N: amino acids 4–309 of the rat CLIP-170 (protein)
chain: LKPSGLKAPTKILKPGSTALKTPAAAAAPLEKTVPSEKASGPPSSETQEEFVDDFRVGERVWVNGNKPGFIQFLGETQFAPGQWAGIVLDEPIGKNDGSVAGVRYFQCEPLKGIFTRPSKLTRKVQAEDEANGLQTAHARAASPLSTAAATMVSSSPATPSNIPQKPSQPVAKETSATPQISNLTKTASESISNLSEAGSVKKGERELKIGDRVLVGGTKAGVVRFLGETDFAKGEWCGVELDEPLGKNDGAVAGTRYFQCQPKYGLFAPVHKVTKIGFPSTTPAKAKAAAVRRVMATTPASLKRS
modifications: left off: GFP, end not stated, kept
B2: GFP-SLAIN1: GFP-tagged SLAIN1 (protein)
chain: MMAEQVKCASPVAASGAGPGPVVNAELEVKKLQELVRKLEKQNEQLRSRAASAAAAPHLLLLQPPPPSAPPPAGACSPLATHRAPASTTSPGPGALGPAFPGTYCLPSPAPSLLCSLQPADAPFVYSKPAAGFFGGGGSPEPGTAGTPPGEAATPPLPPPTLLDEVEPLDLESLAAWSEEDDYTWLYVGSSKTFTSPEKSPSPLQWCRHVLDNPTPEMEAARRSLRFRLEQGYTSRGSPLSPQSSIDSELSTSELEDDSISMGYKLQDLTDVQIMARLQEESLRQDYASTSASVSRNSSSVSLSSGKKGTCSDQEYDRYSLEDEEEFDHLPPPQPRLPRCSPFQRGIPHSQTFSSIRDCRRSPSTQYFPSNNFQQPQYYPPQAQTADQQPNRTNGDKLRRSMPNLARMPSTAAASSNLSSPVTVRSSQSFDSSLHGAGSGVSRVPSCIPSPGQIQHRVHSVGHFPVPIRQPLKATAYVSPTVQGSSSSGSSGSSGGSGSGMPLSNGTQLYSTTGIPTPNKAAASGILGRSALPRPSLAINGSNLPRSKIAQPVRSFLQPPKPLSSLSTLRDGNWRDGCY
modifications: left off: GFP, end not stated, kept

Assays:
[1] = test system: SLAIN2 C terminus / full-length CLIP-170; experiment: GST-SLAIN2 pull-down of CLIPs and full-length CLIP-170; format: binding
[2] = test system: MT plus ends in HeLa cells; experiment: MT plus end tracking, live-cell imaging; format: cell-based; conditions: live or fixed cells
Method in brief: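 HeLa cells were grown in 45% DME, 45% Ham's F10 and 10% fetal calf serum. Live imaging used TIRF/widefield at 37°C in a stage-top incubator in culture medium (100× 1.49 NA objective, EMCCD, 0.065 µm/pixel). For fixed cells, −20°C methanol was applied for 15 min, with a 15-min 4% PFA postfix for SLAIN1/2 and EB1 staining, followed by immunofluorescence on a widefield microscope.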

Row | Molecule | association with SLAIN2 C terminus [1] | MT plus end tracking / localization (in words) [2]
1 | B1 | associated with the SLAIN2 C terminus | 
2 | B2 |  | colocalized with EB-positive MT ends
